A selection: hits, their analogues and other compounds. The true share with any hit is near 1.7%.
UCH37 inh: inhibitors of human deubiquitinating enzyme UCH37; Q9Y5K5; purified proteasome/UCH37, Ub-AMC cleavage fluorescence; inhibition, % (test concentration not listed); hit rate 0.33% among 330,000;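 active = mean inhibition over replicate wells above about 20%, limit read from the data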;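 also: 0% = compound-free wells with enzyme and 100% = wells lacking proteasome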
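Test system – human UCH37 enzyme supplied as purified proteasome complex · Incubation – 30 min preincubation with enzyme, 25 min cleavage at room temperature · Detection – AMC fluorescence from Ub-AMC cleavage, excitation 355 nm, emission 460 nm · Benchmarks – no-proteasome wells (full inhibition) and compound-free wells (no inhibition)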
Rpn11 block: inhibitors of human proteasome Rpn11 | human 26S proteasome, Ub4-pepOG fluorescence polarization; 20S core pre-blocked with epoxomicin | O00487 | inhibition, % at 20 µM | hit rate 0.59% among 360,000;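 active = inhibition at 20 µM, scaled to each plate's controls, above about 33%, limit read from the data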
PLC-gamma1 inh: blocks human PLC-gamma1 enzyme activity; P19174; purified PLC-gamma1, fluorogenic substrate, fluorescence; inhibition, % at 12.2 µM; hit rate 0.84% among 370,000; in the data active = inhibition above about 9.5%
PLC-beta3 inh: blocks human PLC-beta3 enzyme activity; Purified PLC-beta3, fluorogenic substrate, fluorescence; inhibition, % at 12.2 µM; hit rate 0.18% among 370,000;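 also: 0% = median of compound wells on plate and 100% = full blocker control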
PLCgamma1 ctr: inhibits human PLC-gamma1 in PLC-beta3 counter-screen | shares compounds with PLC-gamma1 inh | purified PLC-gamma1, fluorogenic substrate, fluorescence | inhibition, % at 12.3 µM | hit rate 3.1% among 3,300; in the data active = inhibition above about 9.5%
PLCb3 confirm: human PLC-beta3 inhibition, confirmation; inhibition, % at 12.3 µM; purified PLC-beta3, fluorogenic substrate fluorescence; shares compounds with PLC-gamma1 inh; hit rate 1% among 3,300
* = called active by the depositor; · = not tested or not shown. Rule as the data show it, unless noted: active = inhibition above about 11%; inactive = the rest.

SMILES	UCH37 inh	Rpn11 block	PLC-gamma1 inh	PLC-beta3 inh	PLCgamma1 ctr	PLCb3 confirm
O=[N+]([O-])c1ccc(NCc2ccncc2)cc1	6	-5	13*	1	-6	-5
O=C(O)c1ccccc1C=NNC(=O)c1cc(-c2ccco2)nc2ccccc12	-218	·	·	·	·	·
CCOC(=O)N1CCC(Nc2nc3ccccc3n3cnnc23)CC1	3	-4	7	11*	-5	-4
CCN(CC)S(=O)(=O)c1ccc(N2CCOCC2)c(NS(=O)(=O)c2cc(C(C)(C)C)ccc2C)c1	2	0	12*	6	-2	-26
Cc1cc[n+](CC[n+]2ccc(C)cc2)cc1	-1	3	-8	-8	·	·
Cc1ccc(S(=O)(=O)N2CCN(C(=O)Cn3nc(C)c([N+](=O)[O-])c3C)CC2)c(C)c1	3	-6	10*	-8	0	2
CC(=O)ON=C(c1nonc1N)N(C)C	3	·	·	·	·	·
c1ccc(NC2=Nc3cccc4cccc2c34)cc1	4	27	-46	-54	·	·
O=C(NN=Cc1ccc([N+](=O)[O-])s1)c1cccc(Br)c1	6	·	·	·	·	·
O=c1[nH]c(C2CCN(S(=O)(=O)c3ccccc3)CC2)nc2c1nnn2Cc1ccc2c(c1)OCCO2	7	-18	10*	-3	-3	-1
CN1CC=C(c2ccccc2)N(c2ccccc2)C1=O	·	·	4	12*	-7	-2
CC1=C(C(=O)OC(C)C)C2(O)C(=O)c3ccccc3C2(O)N1 (stereo not drawn)	14	3	-1	0	·	·
O=C(COc1ccc(S(=O)(=O)N2CCOCC2)cc1)NC1CC1	-1	4	10*	2	1	3
COc1ccc(C=NOCC(=O)N=Nc2c(O)[nH]c3ccc(Br)cc23)cc1	-1	·	·	·	·	·
Cc1nnc(N2CCCC(C(=O)Nc3cc(F)ccc3F)C2)c2nn(-c3ccccc3)c(C)c12 (stereo not drawn)	-31	7	·	·	·	·
Cn1c(=O)[nH]c(=O)c2c1nc(Br)n2CC=NNC(N)=S	2	·	·	·	·	·
O=C(Cc1cccs1)Nc1ccc(F)c(S(=O)(=O)N2CCOCC2)c1	3	0	9.9*	1	-5	-1
O=C(O)c1ccc2c(c1)C(=O)/C(=C\c1ccco1)C2=O	13	-10	36*	5	23*	-9
O=C1c2cccnc2C(=O)N1CO	0	2	-1	6	·	·
CCCC(C)C(=O)Nc1ccc2c(c1)OCCO2 (stereo not drawn)	2	5	1	3	·	·
CSc1cnn(CCC#N)c(=O)n1	·	·	12*	4	-6	0
O=C(c1ccccc1)N(Cc1ccccc1)c1ccccn1	5	3	-1	3	·	·
CCn1c(SCC(N)=O)nnc1-c1ccc(OC)c(OC)c1	2	1	13*	7	-4	-1
CC(SC(=S)N1CCOCC1)C(=O)O (stereo not drawn)	0	5	12*	2	-5	-3
Cc1ccc2c(=O)[nH]c(Nc3nc(C)cc(-c4ccccc4)n3)nc2c1	4	13	11*	-4	-5	-2
SMILES	UCH37 inh	Rpn11 block	PLC-gamma1 inh	PLC-beta3 inh	PLCgamma1 ctr	PLCb3 confirm
Cc1ccc(NC(=O)/C(C#N)=C/c2ccsc2)c(C)c1	1	-3	5	11*	-7	-3
Cn1c(Cl)c(C=NOC(=O)c2cccc(Cl)c2)c2ccccc21	-1	·	·	·	·	·
COc1ccccc1-c1cc(C(=O)Nc2ccc(F)cc2F)no1	-32	-4	12*	5	-118	-105
O=C(Cc1ccccc1)NN=Cc1ccc(OCC(=O)Nc2ccccc2)cc1	8	·	·	·	·	·
CC(=O)Nc1ccc(NC(=O)c2cc(S(=O)(=O)N3CCCCC3)ccc2C)cc1	2	-1	-2	7	·	·
Cc1cccc(C2(c3cccc(C)c3)OC(=O)c3ccccc32)c1	2	-1	14*	9	-3	-3
CCC(C)NC(=O)c1ccccc1NC(=O)COc1ccc(OC)cc1 (stereo not drawn)	·	2	11*	6	-3	0
CC1(C(=O)NS(=O)(=O)c2cccs2)CCN1C(=O)c1cccc(F)c1 (stereo not drawn)	·	-6	-1	14*	-1	-1
O=C(NN=Cc1cccnc1)c1cc(-c2ccccc2Cl)nc2ccccc12	2	·	·	·	·	·
CCOC(=O)c1cccc(NC(=O)CN(c2ccc(OC)cc2)S(=O)(=O)c2c(C)noc2C)c1	·	-4	2	4	·	·
CC(C)CCNC(=O)NC(=O)COC(=O)CCN=C1NS(=O)(=O)c2ccccc21	-2	0	11*	-2	-8	-1
O=C(CNC(=O)c1cccc(F)c1)OCC(=O)N1CCCc2ccccc21	2	-8	12*	5	-2	-1
CCOc1ccc(OCc2cccc(C(=O)NN=Cc3cccnc3)c2)cc1	2	·	·	·	·	·
S=C(NCc1cccnc1)Nc1ccc(Cl)c(Cl)c1	1	-8	1	8	·	·
CC1=CC(=NOS(=O)(=O)c2ccccc2)C=CC1=O	0	·	·	·	·	·
CC1Cn2c(Cc3ccccc3)nnc2S1 (stereo not drawn)	·	3	8	14*	-1	3
COc1ccc(NC(=O)c2cccc3ccccc23)cc1	·	-12	9.9*	-4	-8	-4
Cc1ccccc1NC(=S)NCCC(c1ccccc1)c1ccccc1	-1	3	10*	2	0	-1
COc1ccc(C(=O)Nc2nnc(C)s2)cc1S(=O)(=O)N1CCOCC1	7	-8	12*	-8	-8	-3
CC(C)N(c1ccccc1)c1ccc(NC(=O)[C@@H]2O[C@H](CO)[C@H](O)[C@H](O)[C@H]2O)cc1	·	-6	2	0	·	·
COc1ccc(NS(=O)(=O)c2cccc(C(=O)NCCCn3ccnc3)c2)cc1	0	-6	11*	3	-4	-7
CC(C)c1c(C(=O)NN=Cc2ccco2)nnn1-c1nonc1N	4	·	·	·	·	·
CCCn1c(SCC(=O)N2CCCc3ccccc32)nnc1-c1ccccn1	-1	6	12*	4	0	-2
COc1cccc(CNCc2ccc(OC)c3ccccc23)c1OC	5	2	5	-3	·	·
COc1cc(C=NNC(=O)c2cccc(NC(=O)c3ccccc3Cl)c2)ccc1O	0	·	·	·	·	·
SMILES	UCH37 inh	Rpn11 block	PLC-gamma1 inh	PLC-beta3 inh	PLCgamma1 ctr	PLCb3 confirm
Nc1cccc(C(=O)Nc2ccc3nc(-c4cccnc4)[nH]c3c2)c1	2	2	12*	5	-7	-5
OCc1nc2ccccc2n1CCCCOc1ccccc1	2	6	0	0	·	·
Cn1c(=O)c2c(nc(-n3ccnc3)n2Cc2ccccc2)n(C)c1=O	5	0	10*	2	-1	0
CCOc1ccc(S(=O)(=O)N(C)c2ccc(OCC(=O)N3CCOCC3)cc2)cc1	1	-4	9.8*	3	-5	-1
Cc1cccc(C=NNC(=O)c2cc(-c3cccnc3)nc3c2c(C)nn3-c2ccccc2)c1	-264	·	·	·	·	·
COc1cccc(C(=O)Nc2cccc3ccccc23)c1	2	3	15*	3	3	2
